Experimental data as given in article PMC8694313 (RSC Advances, 2021).
Values after ≈ are worked out from the molar mass of the structure shown.

Legend:
[1] = tested on: cotton pellet induced granuloma; assay: Cotton pellets induced granuloma assay; format: in vivo; settings: rat, 100 mg kg^−1 p.o. for 8 d, mean ± SEM
Summary of the method: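 Two sterile 10 mg cotton pellets implanted ventrally in rats, six per group. […] On day 9 rats were killed under excess ether. Pellets were freed of tissue and weighed wet, then dried at 55 °C for 6 h or to constant weight. Granuloma equals dry weight minus cotton weight. Mean ± SEM.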

[2] = tested on: carrageenan-induced paw edema; assay: Carrageenan induced hind paw edema assay; format: in vivo; settings: rat, 100 mg kg^−1 p.o., mean ± SEM
Summary of the method: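 Rats, six per group, acclimatized one week (25 ± 2 °C, 12 h light/dark, standard pellets, water ad libitum). […] Paw volume measured by plethysmometer displacement to the lateral malleolus at 1, 3 and 6 h. Mean ± SEM.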

Aspergillus niger = assay: In vitro antifungal MIC, poison plate technique; format: cell-based
Staphylococcus aureus = assay: In vitro antibacterial MIC determination; format: cell-based
Summary of the method: (§1)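 Bacteria grown on nutrient agar, subcultured to log phase in nutrient broth, then diluted in sterile saline to about 10^5–10^6 CFU mL−1. Test compounds diluted in acetone, DMSO or diethyl ether (ether preferred). Saturated disks placed on spread-plated inoculum and incubated at 37 °C for 24 h. MIC determined across different compound concentrations, with streptomycin as standard.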

Pseudomonas aeruginosa = assay: In vitro antibacterial MIC determination; format: cell-based
Summary of the method: as §1

COX-2 = biological target: T1, COX-2 (Ovis aries, UniProt P79208); assay: Colorimetric COX; format: biochemical, ovine; settings: read-out: % inhibition of COX, COX-2
T1 sequence (P79208 17-603): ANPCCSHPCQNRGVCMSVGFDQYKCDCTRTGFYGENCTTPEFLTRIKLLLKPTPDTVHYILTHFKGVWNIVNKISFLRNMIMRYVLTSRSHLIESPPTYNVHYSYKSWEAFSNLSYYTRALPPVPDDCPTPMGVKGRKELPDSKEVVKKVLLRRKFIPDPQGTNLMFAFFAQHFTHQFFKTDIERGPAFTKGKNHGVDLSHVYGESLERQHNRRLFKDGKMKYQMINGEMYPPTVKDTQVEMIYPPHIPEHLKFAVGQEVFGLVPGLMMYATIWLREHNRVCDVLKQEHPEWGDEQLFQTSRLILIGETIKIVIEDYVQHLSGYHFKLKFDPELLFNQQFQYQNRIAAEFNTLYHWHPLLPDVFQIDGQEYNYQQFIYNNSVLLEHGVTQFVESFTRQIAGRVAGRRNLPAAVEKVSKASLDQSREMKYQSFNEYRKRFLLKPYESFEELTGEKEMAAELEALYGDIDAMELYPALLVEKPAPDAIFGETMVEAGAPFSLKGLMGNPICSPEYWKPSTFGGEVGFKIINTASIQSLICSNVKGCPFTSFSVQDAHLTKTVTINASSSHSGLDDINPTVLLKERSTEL

Aspergillus flavus = assay: In vitro antifungal MIC, poison plate technique; format: cell-based
Escherichia coli = assay: In vitro antibacterial MIC determination; format: cell-based
Summary of the method: as §1

COX-1 = biological target: T2, COX-1 (Ovis aries, UniProt P05979); assay: Colorimetric COX; format: biochemical, ovine; settings: read-out: % inhibition of COX, COX-1
T2 sequence (P05979 25-600): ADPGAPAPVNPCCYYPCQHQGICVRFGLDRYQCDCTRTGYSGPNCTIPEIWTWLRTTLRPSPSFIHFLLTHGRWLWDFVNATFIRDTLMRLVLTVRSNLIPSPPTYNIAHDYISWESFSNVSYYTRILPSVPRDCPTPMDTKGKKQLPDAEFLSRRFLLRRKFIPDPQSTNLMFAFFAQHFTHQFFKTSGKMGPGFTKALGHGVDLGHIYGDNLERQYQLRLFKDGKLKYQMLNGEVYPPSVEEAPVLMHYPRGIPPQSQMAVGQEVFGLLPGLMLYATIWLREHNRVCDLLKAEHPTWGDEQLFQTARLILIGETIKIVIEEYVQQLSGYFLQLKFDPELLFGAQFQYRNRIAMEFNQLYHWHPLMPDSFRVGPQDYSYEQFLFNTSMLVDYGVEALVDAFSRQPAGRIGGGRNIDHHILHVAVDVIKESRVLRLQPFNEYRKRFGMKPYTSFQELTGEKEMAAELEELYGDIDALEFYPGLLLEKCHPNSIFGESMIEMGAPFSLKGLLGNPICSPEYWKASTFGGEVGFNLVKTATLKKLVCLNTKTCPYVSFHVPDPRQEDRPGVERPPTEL

Rhizopus arrhizus = assay: In vitro antifungal MIC, poison plate technique; format: cell-based
Bacillus subtillis = assay: In vitro antibacterial MIC determination; format: cell-based
Summary of the method: as §1

RAW 264.7 cells [3] = assay: Nitrite; format: cell-based, murine; settings: RAW 264.7, 100 μM and 200 μM pre-treatment; Fig. 5
Summary of the method: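 RAW 264.7 cells (1 × 10^6) seeded in flasks and left to adhere overnight. Pretreated 1 h with test compound (100 or 200 μM), then 100 μM LPS for 24 h at 37 °C, 5% CO2. Supernatant mixed with an equal volume of Griess reagent (0.1% naphthylethylenediamine and 1% sulfanilamide, 1:1, in 5% phosphoric acid) for 10 min in the dark at room temperature; A540 read. Nitrite quantified from a NaNO2 standard curve (0.1–6.25 μM), expressed as μmol NO2−/mg protein. Triplicates.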

RAW 264.7 cells [4] = assay: MTT assay, LPS-induced inflammation in RAW 264.7; format: cell-based, murine; settings: RAW 264.7, pre-treatment 100 μM and 200 μM, then LPS; Fig. 4
Summary of the method: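 Mouse RAW 264.7 macrophages kept in high-glucose DMEM with 10% heat-inactivated FBS and 1% penicillin–streptomycin at 37 °C, 5% CO2. Cells seeded at 5 × 10^5 cells per mL, pretreated 1 h with test compound (100 or 200 μM), then stimulated with […] for 24 h. Medium replaced; 0.5 mg mL−1 MTT for 3 h; formazan dissolved in DMSO; OD read at 540 nm. Percent inflammation derived by subtracting percent viability relative to control.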

| SMILES | Weight, Dry (cotton pellet) [1] | Weight, Wet (cotton pellet) [1] | Paw volume ([2]; 1 h after carrageenan) | Paw volume ([2]; 3 h after carrageenan) | Paw volume ([2]; 6 h after carrageenan) | MIC (Aspergillus niger) | MIC (Staphylococcus aureus) | MIC (Pseudomonas aeruginosa) | inhibition at 100 µM (COX-2) | inhibition at 200 µM (COX-2) | MIC (Aspergillus flavus) | MIC (Escherichia coli) | inhibition at 100 µM (COX-1) | inhibition at 200 µM (COX-1) | MIC (Rhizopus arrhizus) | MIC (Bacillus subtillis) | inhibition of LPS-induced NO production (RAW 264.7 cells [3]) | anti-inflammatory activity against LPS induced cell death / inflammation (MTT) (RAW 264.7 cells [4]) |
| --- | --- | --- | --- | --- | --- | --- | --- | --- | --- | --- | --- | --- | --- | --- | --- | --- | --- | --- |
| Cc1ccc(-c2cc(C(F)(F)F)nn2-c2ccc(S(N)(=O)=O)cc2)cc1 [Celecoxib, reference compound] | 78.80 ± 3.24 mg | 150.14 ± 3.46 mg | 0.80 ± 0.50 mL | 0.98 ± 0.92 mL | 1.58 ± 0.22 mL | – | – | – | – | – | – | – | – | – | – | – | – | – |
| CCOC(=O)NC[C@@H](O)[C@@H]1CCc2cc(F)ccc2O1 [Compound 9d, Ethyl((R)-2-((S)-6-fluorochroman-2-yl)-2-hydroxyethyl)carbamate] | – | – | – | – | – | 28.46 ± 0.14 µg/mL (≈ 100 µM) | 18.1 ± 0.8 µg/mL (≈ 63.8 µM) | 31.7 ± 0.88 µg/mL (≈ 112 µM) | 29.7 ± 0.75% | 38.59 ± 0.29% | 25.2 ± 0.66 µg/mL (≈ 89 µM) | 27.2 ± 0.92 µg/mL (≈ 96.1 µM) | 41.4 ± 0.62% | 52.16 ± 0.3% | 31.3 ± 0.45 µg/mL (≈ 110 µM) | 27.7 ± 0.44 µg/mL (≈ 97.6 µM) | – | – |
| CC(C)COC(=O)NC[C@@H](O)[C@@H]1CCc2cc(F)ccc2O1 [Compound 9c, Isobutyl ((R)-2-((S)-6-fluorochroman-2-yl)-2-hydroxyethyl)carbamate] | – | – | – | – | – | 19.3 ± 0.47 µg/mL (≈ 62.1 µM) | 19 ± 1.08 µg/mL (≈ 61.2 µM) | 28.8 ± 0.6 µg/mL (≈ 92.5 µM) | 24.3 ± 0.2% | 41.66 ± 0.23% | 19.8 ± 0.37 µg/mL (≈ 63.6 µM) | 22.7 ± 0.26 µg/mL (≈ 73 µM) | 39.6 ± 0.08% | 51.64 ± 0.32% | 25.6 ± 0.48 µg/mL (≈ 82.1 µM) | 26.1 ± 0.3 µg/mL (≈ 83.8 µM) | – | – |
| COC(=O)NC[C@@H](O)[C@@H]1CCc2cc(F)ccc2O1 [Compound 9a, Methyl ((R)-2-((S)-6-fluorochroman-2-yl)-2-hydroxyethyl)carbamate] | – | – | 0.72 ± 0.72 mL | 1.06 ± 0.52 mL | 1.56 ± 0.33 mL | 11.2 ± 1.08 µg/mL (≈ 41.6 µM) | 16.6 ± 0.35 µg/mL (≈ 61.5 µM) | 19.5 ± 1.25 µg/mL (≈ 72.3 µM) | 18.1 ± 0.88% | 52.42 ± 0.21% | 12.7 ± 0.8 µg/mL (≈ 47 µM) | 21.7 ± 1.06 µg/mL (≈ 80.6 µM) | 50.66 ± 0.33% | 75.33 ± 0.14% | 14.2 ± 0.69 µg/mL (≈ 52.7 µM) | 20.5 ± 0.76 µg/mL (≈ 76.1 µM) | strong inhibition | strong anti-inflammatory activity |
| O=[N+]([O-])c1cc(S(=O)(=O)NC[C@@H](O)[C@@H]2CCc3cc(F)ccc3O2)ccc1Cl [Compound 8d, 4-Chloro-N-((R)-2-((S)-6-Fluorochroman-2-yl)-2-hydroxyethyl)-3-nitrobenzenesulfonamide] | – | – | 0.78 ± 0.88 mL | 1.08 ± 0.40 mL | 1.50 ± 0.64 mL | 15.3 ± 0.15 µg/mL (≈ 35.5 µM) | 17.4 ± 0.4 µg/mL (≈ 40.5 µM) | 27.4 ± 0.65 µg/mL (≈ 63.6 µM) | 39.3 ± 0.77% | 63.88 ± 0.46% | 17 ± 0.7 µg/mL (≈ 39.6 µM) | 24.2 ± 0.72 µg/mL (≈ 56.1 µM) | 53.88 ± 0.3% | 69.64 ± 0.18% | 18.6 ± 0.65 µg/mL (≈ 43.3 µM) | 18.3 ± 0.21 µg/mL (≈ 42.5 µM) | strong inhibition | strong anti-inflammatory activity |
